mABHD4 FP: ABHD4 inhibitors, primary screen, biochemical, fluorescence polarization, mouse; AID 720543, 2013; actives 0.54% (n = 370,000); (Lyso)-N-acylphosphatidylethanolamine lipase (Mus musculus), Q8VD66; inhibition, % at 8.92 µM; purified mABHD4, FP-Rh probe fluorescence polarization;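 active = inhibition exceeding the mean over every tested compound plus 3 SD, cut at about 30% in these data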
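Test system: mABHD4 protein; Read-out basis: % inhibition; Incubation: 45 min + 60 min at 25 °C; Repeats: single replicate; Technique: fluorescence polarization with parallel and perpendicular emission, 525/598 nm; Compound: 8.92 µM, single dose; Benchmarks: full inhibition S159A mutant plus DMSO, zero as sample-well median.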
rCAG binder: binders of r(CAG) RNA repeats, primary screen, biochemical, fluorescence | r(CAG) RNA repeat, TO-PRO-1 dye displacement fluorescence | inhibition, % at 3 µM | actives 1.3% (n = 370,000);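 active = inhibition above the plate cutoff, the mean of all test compounds on that plate plus 3 SD, cut at about 35% in these data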;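 also: higher means more dye released from RNA so lower well fluorescence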
PRMT1 inh: PRMT1 methyltransferase inhibitors, primary screen, biochemical, fluorescence polarization; Protein arginine N-methyltransferase 1 (Homo sapiens), Q99873; recombinant PRMT1, activity-based probe fluorescence polarization; inhibition, % at 2.79 µM; actives 1.3% (n = 370,000); AID 652257, 2013;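 active = inhibition above about 21% made by adding two undisclosed values, limit read from the data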
SIAE inh: human SIAE inhibitors, primary screen, biochemical, fluorescence polarization, FP-Rh probe, 1536-well HTS; AID 1053197, 2014; Sialate O-acetylesterase (Homo sapiens), Q9HAT2; inhibition, % at 9.66 µM; actives 0.69% (n = 370,000); SIAE FP-Rh probe binding;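 active = inhibition above a cutoff: mean of compounds within the control limits plus 3 SD of those, cut at about 17% in these data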
HTRA1 inhibitor: HTRA1 serine protease inhibitors, primary screen, biochemical, fluorescence polarization, HTS. recombinant HTRA1, FP-rhodamine activity-based probe. inhibition, % at 5.96 µM. actives 0.5% (n = 340,000). AID 504803, 2011. Q92743; in the data active = inhibition above about 36%
Target sequence (Q92743 whole entry, looked up): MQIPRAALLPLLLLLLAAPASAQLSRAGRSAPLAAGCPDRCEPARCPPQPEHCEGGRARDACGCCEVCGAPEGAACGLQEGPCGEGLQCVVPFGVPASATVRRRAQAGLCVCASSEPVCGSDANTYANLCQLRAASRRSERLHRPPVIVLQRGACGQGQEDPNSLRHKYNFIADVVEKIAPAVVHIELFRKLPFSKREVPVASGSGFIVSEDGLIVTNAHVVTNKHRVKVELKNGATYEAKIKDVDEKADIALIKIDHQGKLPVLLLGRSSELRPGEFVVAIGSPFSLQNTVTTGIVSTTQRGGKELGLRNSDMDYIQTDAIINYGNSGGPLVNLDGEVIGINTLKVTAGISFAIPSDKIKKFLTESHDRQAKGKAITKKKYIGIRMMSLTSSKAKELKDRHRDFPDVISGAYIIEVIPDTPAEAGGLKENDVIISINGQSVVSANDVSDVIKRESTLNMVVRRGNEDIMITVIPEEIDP
rCAG binder conf: small molecules binding CAG repeat RNA – biochemical, fluorescence, confirmation | r(CAG) RNA repeat, TO-PRO-1 dye displacement fluorescence | shares compounds with rCAG binder | actives 70% (n = 4,300) | inhibition, % at 3 µM;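 active = inhibition above a per-plate cutoff, the mean inhibition of sample wells plus 3 SD, cut at about 35% in these data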;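 also: loss of TO-PRO-1 fluorescence as compound displaces dye from 1x1 AA loop RNA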
dCAG dye counter: displacement of TO-PRO-1 from CAG DNA duplex, counter-screen for rCAG RNA repeat binder project, biochemical, fluorescence, TO-PRO-1 dye, d(CAG) DNA oligo; d(CAG) DNA oligo TO-PRO-1 dye displacement; AID 652068, 2013; inhibition, % at 3 µM; shares compounds with rCAG binder; actives 94% (n = 4,300);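 active = inhibition above its plate's cutoff, the mean test-well inhibition plus 3 SD, cut at about 4.8% in these data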;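 also: hits displace the dye from DNA and so lower well fluorescence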
dCAG dye DR: inhibitors of DNA CAG/GTC TO-PRO-1 complex, dose response, counter-screen for rCAG RNA repeat binder project, biochemical, fluorescence, TO-PRO-1 dye | shares compounds with rCAG binder | actives 20% (n = 250) | AID 686960, 2013 | DNA CAG/GTC duplex TO-PRO-1 dye displacement fluorescence | IC50, µM; in the data active = IC50 below about 10 µM
Large screens that a line does not name were inactive (follow-up assays come after a bar, where shown). The list is not random: actives were taken first. Their share in the collection is about 3.3%.

CCOC(=O)c1ccc(NC(=O)c2cc(S(=O)(=O)N3CCOCC3)ccc2O)cc1	rCAG binder 49 | rCAG binder conf 40 | dCAG dye counter 9.2
Cc1ccc(S(=O)(=O)Nc2ccccc2C(=O)OC(C)C(=O)Nc2ccc3ccccc3c2)cc1[N+](=O)[O-] (stereo unspecified)	rCAG binder 39 | rCAG binder conf 42 | dCAG dye counter 17
C[C@@H]1COC(=O)[C@@H](Cc2ccc(F)cc2)C/C=C\C[C@H](CC(=O)N(CCO)Cc2ccccc2)C(=O)N1	none
O=C(O)c1ccccc1C(=O)Nc1ccccc1	none
CCCc1cc2c(-c3ccccc3)cc(=O)oc2cc1OCc1ccc(C(=O)O)o1	rCAG binder 57 | rCAG binder conf 73 | dCAG dye counter 27 | dCAG dye DR inactive
Cc1ccc(O)c(N)c1	none (no result: mABHD4 FP, rCAG binder, PRMT1 inh, SIAE inh)
CC(=O)C1=C(O)C(=O)N(c2cc(C(C)(C)C)on2)C1c1ccc(Br)cc1 (stereo unspecified)	rCAG binder 47 | rCAG binder conf 46 | dCAG dye counter 13 | dCAG dye DR inactive
COc1cc(C(=O)Nc2nnc(S(=O)(=O)N3CCCCCC3)s2)cc(OC)c1OC	rCAG binder 52 | rCAG binder conf 53 | dCAG dye counter 14
Cc1ccc(S(=O)(=O)N2CCCC2CNC(=O)C(=O)Nc2ccccc2)cc1 (stereo unspecified)	none
Cc1ccc(C(=O)NC2CCCCN(C(C)C)C2=O)cc1 (stereo unspecified)	none (no result: HTRA1 inhibitor)
CC1(c2nnnn2Cc2ccccc2)CCSCC(=O)N1Cc1cccs1 (stereo unspecified)	none (no result: HTRA1 inhibitor)
C#CCNC(=O)C1=C[C@@H](C2CCCCC2)[C@H](CCCO)[C@@H](OCC)O1	none
Cc1[nH]n(-c2ccccc2)c(=O)c1C(c1cccc([N+](=O)[O-])c1)c1c(C)[nH]n(-c2ccccc2)c1=O	rCAG binder 68 | rCAG binder conf 50 | dCAG dye counter 20
Cc1onc(-c2ccccc2Cl)c1C(=O)NCc1ccc(F)cc1	none
O=C(O)c1cc(S(=O)(=O)Nc2cccc(Oc3ccccc3)c2)ccc1Br	none
N#Cc1c(Cl)nc(N/N=C/c2ccccc2)c(Cl)c1Cl	rCAG binder 45 | rCAG binder conf inactive | dCAG dye counter inactive
Cc1sc(NC(=O)c2ccco2)c(C(c2cccnc2)N2CCC(C)CC2)c1C (stereo unspecified)	none
CCC(=O)NNc1nc2c(C)cc(C)cc2s1	none
CC1(C(=O)NS(=O)(=O)c2ccc(Cl)s2)CCN1C(=O)Cc1ccc(-c2ccccc2)cc1 (stereo unspecified)	rCAG binder 74 (no result: HTRA1 inhibitor) | rCAG binder conf 75 | dCAG dye counter 38
O=S(=O)(/N=C(/Nc1nc2ccccc2s1)c1ccccc1)c1ccc(F)cc1	rCAG binder 38 | rCAG binder conf inactive | dCAG dye counter 6.6
CC1(C(=O)NS(=O)(=O)c2cccc(OC(F)F)c2)CCN1C(=O)c1ccccc1CCc1ccccc1 (stereo unspecified)	rCAG binder 61 (no result: HTRA1 inhibitor) | rCAG binder conf 54 | dCAG dye counter 17
COc1cc(/C=C2/SC(=S)N(CC(=O)O)C2=O)ccc1OC(=O)c1cccs1	rCAG binder 60 | rCAG binder conf 72 | dCAG dye counter 34 | dCAG dye DR inactive
Cc1ccc([C@H]2C[C@H](O)[C@@H](n3cc(COC(=O)c4ccccc4)nn3)CN2Cc2cccs2)cc1	none
Cc1ccc(C2CC(=O)N3CN(c4ccc(Br)cc4)CSC3=C2C#N)o1 (stereo unspecified)	rCAG binder 63, PRMT1 inh 82 | rCAG binder conf 49 | dCAG dye counter 18
CCCCNC(=O)NS(=O)(=O)c1ccc(NC(=O)CSc2ncnc3scc(-c4ccc(C)cc4)c23)cc1	rCAG binder 77 (no result: HTRA1 inhibitor) | rCAG binder conf 70 | dCAG dye counter 32 | dCAG dye DR inactive
COC(=O)[C@]12C[C@H](CC(=O)N3CCC(c4ccccc4)CC3)C(=O)N(Cc3cccc4ccccc34)C1=C[C@H](C(C)(C)C)O[C@@H]2C	none (no result: HTRA1 inhibitor)
O=C(NNC(=S)NC1CCCCC1)c1cccc(S(=O)(=O)Nc2ccccc2Cl)c1	rCAG binder 56 | rCAG binder conf 51 | dCAG dye counter 19
O=C(OCc1cn(Cc2cccc(F)c2F)nn1)N1CCCC1	none (no result: HTRA1 inhibitor)
O=C(O)c1cc(OCc2ccccc2)cc(OCc2ccccc2)c1	rCAG binder 42.8 | rCAG binder conf 40.4 | dCAG dye counter 8.0
O=c1[nH]n2c(=O)c3c([nH]c2c1N=Nc1cccc(Cl)c1)CCCC3	rCAG binder 75 | rCAG binder conf 85 | dCAG dye counter 48
Cc1ccc(S(=O)(=O)N2[C@@H](c3ccc(Cl)cc3)C(C(=O)O)=C[C@H]2C(C)(C)C)cc1	rCAG binder 48 | rCAG binder conf 42 | dCAG dye counter 11
CCn1c(SCC(=O)N/N=C/c2c[nH]c3ccccc23)nnc1-c1ccc(Cl)cc1	none
Cc1ccc(S(=O)(=O)N2[C@@H](c3ccc(F)cc3)C(C(=O)O)=CC[C@H]2c2ccc(C(C)C)cc2)cc1	rCAG binder 82 | rCAG binder conf 80 | dCAG dye counter 44
Cc1ccc(S(=O)(=O)Nc2nc(C)c(C(=O)NNS(=O)(=O)c3ccccc3)s2)cc1	none
COc1ccc(C2CC(=O)C=C(NCc3ccc4c(c3)OCO4)C2)cc1 (stereo unspecified)	none
Cc1ccc(NC(=O)CC(=O)c2ccc([N+](=O)[O-])cc2)cc1S(=O)(=O)Nc1cccc(Cl)c1	rCAG binder 50 | rCAG binder conf 64 | dCAG dye counter 25
Cc1cccc(OCC(=O)Nc2cc(NC(=O)COc3cccc(C)c3)cc(C(=O)O)c2)c1	rCAG binder 63 | rCAG binder conf 61 | dCAG dye counter 22
O=C(Nc1ccc(C(=O)O)cc1)/C(=C\c1ccc([N+](=O)[O-])cc1)NC(=O)c1ccc(Br)cc1	rCAG binder 44 | rCAG binder conf inactive | dCAG dye counter 7.0
O=C(O)c1ccccc1NS(=O)(=O)c1ccc2ccccc2c1	rCAG binder 38.6 | rCAG binder conf inactive | dCAG dye counter 6.1
